Each structure is given as a SMILES string.

The target of one assay is T1, Proto-oncogene tyrosine-protein kinase Src (Homo sapiens, UniProt P12931). Description: Inhibition of Src Kinase at 1 uM.
T1 sequence (P12931 2-536 limits assumed): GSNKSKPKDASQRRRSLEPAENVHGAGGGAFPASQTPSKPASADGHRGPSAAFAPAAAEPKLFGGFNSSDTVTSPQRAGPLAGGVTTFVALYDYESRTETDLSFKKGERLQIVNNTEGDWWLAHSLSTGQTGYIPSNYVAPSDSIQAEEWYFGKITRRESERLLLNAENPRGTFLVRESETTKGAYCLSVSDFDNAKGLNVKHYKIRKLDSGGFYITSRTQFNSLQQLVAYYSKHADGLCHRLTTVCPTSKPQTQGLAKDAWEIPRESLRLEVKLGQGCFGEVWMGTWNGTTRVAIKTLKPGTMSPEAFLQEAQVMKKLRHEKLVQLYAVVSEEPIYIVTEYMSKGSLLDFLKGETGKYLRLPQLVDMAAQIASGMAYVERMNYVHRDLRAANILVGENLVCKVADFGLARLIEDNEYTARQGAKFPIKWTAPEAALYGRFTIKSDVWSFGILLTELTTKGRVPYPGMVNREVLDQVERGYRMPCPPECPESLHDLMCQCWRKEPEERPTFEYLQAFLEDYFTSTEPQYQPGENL
`COc1cccc2c(Nc3ccc(Cl)cc3Cl)c(C#N)cnc12` showed an inhibition of under 20%.
`N#Cc1cnc2cc(O)c(O)cc2c1Nc1ccc(Cl)cc1Cl` gave an inhibition of under 20%.
In turn, `COc1cc2ncc(C(=O)O)c(Nc3ccc(Cl)cc3Cl)c2cc1OC` gave an inhibition of under 20%.
For the compound `CCOC(=O)c1cnc2cc(OC)c(OC)cc2c1Nc1ccc(Cl)cc1Cl`, the inhibition is under 20%.
The compound `COc1cc(OC)c2c(Nc3ccc(Cl)cc3Cl)c(C#N)cnc2c1` gave an inhibition of 52%.
Compound `COc1cc2ncc(C(N)=O)c(Nc3ccc(Cl)cc3Cl)c2cc1OC` returned an inhibition of under 20%.
In turn, `N#Cc1cnc2ccccc2c1Nc1ccc(Cl)cc1Cl` gave an inhibition of under 20%.
The same measure, in the same setting: as for `COc1cc2ncc(C#N)c(NCc3ccc(Cl)cc3Cl)c2cc1OC`, the figure is 24%; as for `COc1cc2ncc(C#N)c(NC(=O)c3ccc(Cl)cc3Cl)c2cc1OC`, under 20%.
`COc1cc2/c(=N/c3ccc(Cl)cc3Cl)c(C#N)cn(C)c2cc1OC` displayed an inhibition of under 20%.
Consider `COc1cc2ncc(C#N)c(N(C)c3ccc(Cl)cc3Cl)c2cc1OC`, for which the inhibition is 32%.
On the same count and under the same terms, as for `COc1cc2ncc(CO)c(Nc3ccc(Cl)cc3Cl)c2cc1OC`, the figure is under 20%.
With `COc1cc2ncc(C#N)c(Oc3ccc(Cl)cc3Cl)c2cc1OC`, the inhibition was determined as 37%.

For the next assay, the target named is T1, Proto-oncogene tyrosine-protein kinase Src. Description: Inhibition of Src Kinase at 1 mM ATP. The procedure, abridged: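 Src ELISA kinase assay with Src (3 units/reaction) and cdc2 substrate peptide in Tris-HCl pH 7.5 buffer with MgCl₂, EGTA and vanadate. After a 10 min, 30 °C preincubation with compound, the reaction is started with ATP raised to 1 mM and run 1 h at 30 °C. It is stopped with EDTA and phosphotyrosine is detected by ELISA.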
Consider `COc1cc2ncc(C#N)c(Nc3ccc(Cl)cc3Cl)c2cc1OC`, for which the half-maximal inhibitory concentration (IC50) is 130 nM.

The next assay has the same target. Put plainly: Inhibition of Src Kinase at 5 mM ATP. The procedure, abridged:
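Same Src ELISA format: enzyme at 3 units/reaction, cdc2 peptide substrate, Tris-HCl pH 7.5/MgCl₂/EGTA/Na₃VO₄ buffer, and 10 min compound preincubation at 30 °C. ATP is raised to 5 mM to start the reaction, which runs 1 h at 30 °C. It is quenched with EDTA and phosphorylation is read by ELISA.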
On to `COc1cc2ncc(C#N)c(Nc3ccc(Cl)cc3Cl)c2cc1OC`, for which the IC50 amounted to 270 nM.

For the next assay the target is unchanged. Description: Inhibition of Src Kinase at 0.1 mM ATP. Summed up:
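Compound is preincubated 10 min at 30 °C, then the reaction is started with ATP (100 μM final) and run 1 h at 30 °C. It is stopped with EDTA and read by ELISA for tyrosine phosphorylation. Compounds are run in duplicate; values are the mean of at least two determinations.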
The compound `COc1cc2ncc(C#N)c(Nc3ccc(Cl)cc3Cl)c2cc1OC` displayed an IC50 of 23 nM.

For the next assay the target is unchanged. Put plainly: Inhibitory activity against human c-Src Kinase was measured using ELISA assay. Summed up: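 Src (3 units/reaction) and cdc2 substrate peptide were preincubated with compound for 10 min at 30 °C in 50 mM Tris-HCl pH 7.5, 10 mM MgCl2, 0.1 mM EGTA and 0.5 mM Na3VO4. ATP was added to 100 μM final, the reaction ran 1 h at 30 °C, and EDTA stopped it. Phosphotyrosine was read by ELISA kit.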
`COc1cc2ncc(C#N)c(Nc3ccc(I)cc3Cl)c2cc1OC` showed an IC50 of 95 nM.
As to `COc1cc2ncc(C#N)c(Nc3c(Cl)cccc3Cl)c2cc1OC`, the IC50 amounted to 61 nM.
Still for that read-out and setting: as for `COc1ccc2ncc(C#N)c(Nc3ccc(Cl)cc3Cl)c2c1`, the figure is 320 nM; as for `COc1cc2ncc(C#N)c(Nc3ccc(Cl)cc3)c2cc1OC`, 53 nM.
With `COc1ccc2c(Nc3ccc(Cl)cc3Cl)c(C#N)cnc2c1`, the IC50 was found to be 200 nM.
As for `COc1cc2c(Nc3ccc(Cl)cc3Cl)c(C#N)cnc2cc1OCCCN1CCOCC1`, the IC50 worked out at 3.8 nM.
The compound `COc1cc2ncnc(Nc3ccc(Cl)cc3Cl)c2cc1OC` had an IC50 of 250 nM.
As for `COc1cc2ncc(C#N)c(Nc3ccc(Cl)c(Cl)c3)c2cc1OC`, the IC50 was 57 nM.
On the same count and under the same terms, as for `CCCCOc1cc2ncc(C#N)c(Nc3ccc(Cl)cc3Cl)c2cc1OCCCC`, the figure is 160 nM; as for `COc1cc2ncc(C#N)c(Nc3cccc(Cl)c3Cl)c2cc1OC`, 90 nM.
The same measure, in the same setting: in the case of `COc1cc2c(Nc3ccc(Cl)cc3Cl)c(C#N)cnc2cc1OCCCN1CCN(C)CC1` it was 8.7 nM.
The compound `COc1cc2ncc(C#N)c(Nc3ccc(Cl)cc3Cl)c2cc1OC` came in with a concentration for half-maximal inhibition (IC50) of 30 nM.
`COc1cc2ncc(C=O)c(Nc3ccc(Cl)cc3Cl)c2cc1OC` registered an IC50 of 250 nM.
Consider `COc1cc2ncc(C#N)c(Nc3cc(Cl)cc(Cl)c3)c2cc1OC`, for which the IC50 was 1100 nM.
`COc1cc2ncc(C#N)c(Nc3ccc(Cl)cc3Cl)c2cc1OCCCN1CCOCC1` had an IC50 of 220 nM.
Same read-out and setting: in the case of `COc1cc2ncc(C#N)c(Sc3ccc(Cl)cc3Cl)c2cc1OC` it was 2200 nM; in that of `COc1cc2ncc(C#N)c(Nc3ccc(Cl)cc3Br)c2cc1OC`, 10 nM.
`COc1cc2ncc(C#N)c(Nc3ccccc3Cl)c2cc1OC` had an IC50 of 95 nM.
On the same count and under the same terms, in the case of `COc1cc2ncc(C#N)c(Nc3cc(Cl)ccc3Cl)c2cc1OC` it was 40 nM; in that of `CCOc1cc2ncc(C#N)c(Nc3ccc(Cl)cc3Cl)c2cc1OCC`, 11 nM.
In turn, `COc1cccc2ncc(C#N)c(Nc3ccc(Cl)cc3Cl)c12` had an IC50 of 1200 nM.
The same measure, in the same setting: as for `COc1cc2ncc(C#N)c(Nc3ccc(Cl)cc3I)c2cc1OC`, the figure is 6.2 nM.
Consider `COc1cc2ncc(C#N)c(Nc3ccc(Cl)cc3F)c2cc1OC`, for which the IC50 is 53 nM.
Compound `COc1cc2nccc(Nc3ccc(Cl)cc3Cl)c2cc1OC` gave an IC50 of 84 nM.
Still for that read-out and setting: as for `COc1cc2ncc(C#N)c(Nc3ccc(Br)cc3Cl)c2cc1OC`, the figure is 15 nM; as for `N#Cc1cnc2cc(OCCCN3CCOCC3)c(OCCCN3CCOCC3)cc2c1Nc1ccc(Cl)cc1Cl`, 19 nM; as for `COc1cc2c(Nc3ccc(Cl)cc3Cl)c(C#N)cnc2cc1OCCCN1CCC(O)CC1`, 3.5 nM.

Source of the values: ChEMBL document CHEMBL1134365, “Synthesis and Src kinase inhibitory activity of a series of 4-phenylamino-3-quinolinecarbonitriles” (J Med Chem, 2001).
